# Only some compounds are listed: those with a hit (about 1.4% of all), similar ones and a draw of the others.
# SIAE primary: blocks human sialic acid acetylesterase; 0.69% of 370,000 active; AID 1053197; inhibition, % at 9.66 µM; Q9HAT2; SIAE FP-Rh probe binding, fluorescence polarization;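 active means inhibition above a cutoff: mean of compounds within the control limits plus 3 SD of those, cut at about 17% in these data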
# ABHD4 inh: inhibits mouse alpha/beta hydrolase domain 4; Q8VD66; purified mABHD4, FP-Rh probe fluorescence polarization; inhibition, % at 8.92 µM; AID 720543; 0.54% of 370,000 active;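 active means inhibition exceeding the mean over every tested compound plus 3 SD, cut at about 30% in these data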
#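 Doses – 8.92 µM, single dose · Material – wild-type mouse ABHD4 protein · Replication – single well per compound (singlicate) · Measure – percent inhibition of probe binding, normalized to plate controls · Schedule – 45 min compound pre-incubation plus 60 min probe step, 25 °C · Detection – fluorescence polarization with parallel and perpendicular emission, 525/598 nm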
# HTRA1 inh: blocks human HTRA1 serine peptidase; Q92743; recombinant HTRA1, FP-rhodamine activity-based probe, fluorescence polarization; inhibition, % at 5.96 µM; 0.5% of 340,000 active; AID 504803; in the data active means inhibition above about 36%
# Target sequence (Q92743 whole entry, looked up): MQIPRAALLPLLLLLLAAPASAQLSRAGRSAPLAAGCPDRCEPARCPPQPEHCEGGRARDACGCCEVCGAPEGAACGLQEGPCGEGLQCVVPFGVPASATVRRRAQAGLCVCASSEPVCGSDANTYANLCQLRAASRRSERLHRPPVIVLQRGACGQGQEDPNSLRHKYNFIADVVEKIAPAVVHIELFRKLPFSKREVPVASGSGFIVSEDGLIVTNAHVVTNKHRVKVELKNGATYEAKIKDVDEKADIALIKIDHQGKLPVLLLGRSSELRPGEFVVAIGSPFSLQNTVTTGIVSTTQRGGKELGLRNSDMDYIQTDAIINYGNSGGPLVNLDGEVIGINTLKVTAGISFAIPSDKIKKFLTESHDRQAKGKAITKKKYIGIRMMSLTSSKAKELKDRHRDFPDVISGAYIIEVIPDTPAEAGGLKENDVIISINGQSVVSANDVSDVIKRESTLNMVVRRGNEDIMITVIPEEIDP
# RBBP9 inh: blocks human serine hydrolase RBBP9. inhibition, % at 7.94 µM. recombinant RBBP9, FP-Rh probe fluorescence polarization. 0.2% of 220,000 active. O75884;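 active means inhibition above the campaign mean of all tested compounds plus 3 SD, cut at about 14% in these data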
#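 system = RBBP9 protein | input = RBBP9 at 2.5 µM in dispensed solution, before mixing | measured by = fluorescence polarization (mP), excitation 525 nm, emission 598 nm | incubation = enzyme-compound preincubation 30 min, then probe labeling 45 min, 25 °C | buffer or medium = Tris-NaCl-Pluronic buffer, pH 8.0 | compound = single dose 7.94 µM | also added = FP-Rh probe, 375 nM dispensing solution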
# SIAE inh conf: confirmation of human SIAE inhibitors; shares compounds with SIAE primary; SIAE FP-Rh activity-based probe, fluorescence polarization; inhibition, % at 9.66 µM; 13% of 2,300 active; AID 1117263;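 active means mean inhibition of the replicates above the hit cutoff set in the primary screen, cut at about 17% in these data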;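 further: inhibitors lower polarization as more probe stays unbound to SIAE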
# Numbers stand for hits; n = inactive; x = no result shown.
SMILES,SIAE primary,ABHD4 inh,HTRA1 inh,RBBP9 inh,SIAE inh conf
O=C(Cc1nnc(NC(=O)c2ccccc2)s1)N/N=C/c1ccc(O)cc1,n,n,n,x,x
CCN(C(=O)CN1C(=O)COc2ccc(S(=O)(=O)N3CCCCCC3)cc21)c1cccc(C)c1,n,n,n,x,x
CC1(C(=O)NS(=O)(=O)c2ccc(C#N)cc2)CCN1C(=O)Cc1ccccc1Cl (configuration not stated),n,n,x,x,x
O=C(O)CSc1c2c(nc3cc(C(=O)N4CCOCC4)ccc13)CCCC2,27,n,n,n,n
Cc1csc(=O)n1CC(=O)OCC(=O)NC(C)c1ccc(F)cc1 (configuration not stated),19,n,n,x,n
CCOC(=O)N/N=C/c1cn(Cc2ccc(Cl)cc2)c2ccccc12,18,n,n,n,n
COc1ccc2[nH]c3c(c2c1)CCN1C(=O)C(CC(=O)NC(C)(C)C)C[C@H](C(=O)N(C(C)C)C(C)C)[C@@]31C (some centres not stated),n,n,n,x,x
COc1ccc([C@@]23CCN=C2c2[nH]c4ccccc4c2CCN3)c(N)c1,19.0,n,x,x,n
CC1(c2ccccc2)NC(=O)N(CC(=O)Nc2ccc(N3CCOCC3)cc2)C1=O (configuration not stated),19,n,n,x,n
Cc1ccc(NC(=O)OC2CC3CC2[C@H]2CCCCN2C3)cc1 (some centres not stated),n,n,x,x,x
Cc1nn(-c2ccccc2)c(Cl)c1C(=O)NCC(=O)O,19,n,n,n,n
Oc1ccc(-c2cn3c(n2)SCC3)cc1,n,n,n,n,x
CCOc1cc(N2CCOCC2)c(OCC)cc1NC(=O)c1ccc(OC)cc1,n,n,n,n,x
COc1ccc(N2CCC(CNC(=S)Nc3c(C)cc(C)cc3C)C2)cc1 (configuration not stated),18,n,n,n,n
CC1CCN(c2c(NCc3ccc(C(=O)N(C)C4CCCCC4)cc3)c(=O)c2=O)CC1,n,n,n,n,x
CNC(=O)c1c(NC(=O)CS(=O)(=O)c2ccccc2)sc(C)c1C,n,n,n,x,x
Cc1ccccc1P(=O)(CO)c1ccccc1C,178,n,n,n,n
Cn1c(=O)c2cc(NC(=O)CCc3ccc4c(c3)OCO4)ccc2n1Cc1ccc(F)cc1,n,n,x,x,x
Cc1[nH]c(C)c(C(=O)/C=C/c2ccc([N+](=O)[O-])cc2)c1C,25,n,n,x,n
CCC(CO)Oc1cc(NCc2ccc(Cl)cc2Cl)c2ncn(C(C)C)c2c1 (configuration not stated),19,n,n,x,n
C[C@@H](c1ccccc1)N1C[C@@H](COCc2ccccc2)Oc2cc(N3CC[C@@H](N(C)C)C3)ccc2S1(=O)=O,18,n,x,x,n
CC(=O)C1(C(=O)Nc2cc(C)cc(C)c2)CC(c2ccccn2)=NO1 (configuration not stated),n,n,x,x,x
COc1ccc(C(=O)C(=O)N2CCN(C(=O)c3ccccc3C(F)(F)F)CC2)cc1OC,22,n,x,x,n
O=C(NCc1ccc(Cl)cc1)c1cc2ccccn2n1,54,n,n,n,n
O=S(=O)(c1ccc(Cl)c(NC(=S)N/N=C/c2c(F)cccc2F)c1)N1CCOCC1,n,n,n,n,x
SMILES,SIAE primary,ABHD4 inh,HTRA1 inh,RBBP9 inh,SIAE inh conf
CC(=O)c1ccc2c(c1)C1C=CCC1C(C(=O)O)N2 (configuration not stated),34,70,x,n,n
COc1cccc(NC(=O)C/C(C)=N/NC(=O)c2ccccc2Cl)c1,n,n,n,n,x
COc1cc(/C=N/NC(=S)NC2CC3CC2C2C=CCC32)ccc1O (configuration not stated),23,n,n,n,n
O=C(Nc1cccnc1Cl)c1cccs1,n,n,n,x,x
C=C1CCC[C@]2(C)C[C@H]3OC(=O)C(CNCCN(C)C)[C@H]3CC12 (some centres not stated),n,n,n,x,x
COc1cc(OC)c(OC)cc1CNC(=O)CCN1C(=O)c2cccc([N+](=O)[O-])c2C1=O,18.8,n,n,x,n
CCCCCCOC(=O)C[N+](C)(C)CCOC1CC2CCC1(C)C2(C)C (configuration not stated),n,n,n,n,x
O=C(Cc1ccc(NC(=O)C2CCCN(C(=O)C3CC3)C2)cc1)Nc1ccc(C(=O)N2CCOCC2)cc1 (configuration not stated),n,n,n,x,x
Cc1ccc(S(=O)(=O)Nc2c(C)n(C)n(-c3ccccc3)c2=O)cc1C(=O)OC(C)C(=O)c1ccccc1 (configuration not stated),n,n,n,x,x
CNC(=S)Nc1cccc(C(C)=O)c1,17,n,n,n,n
CC(C)(C)NC(=O)CN1C(=O)/C(=C/c2ccccc2)SC1=S,n,n,n,n,x
CO[C@H](C(=O)N(C)C[C@@H]1OCc2ccccc2-c2c(n(C)c3ccccc23)C(=O)N([C@H](C)CO)C[C@@H]1C)c1ccccc1,n,n,n,x,x
CCOC(=O)[C@@]12CCC3=C1N(CCC3)C(=O)[C@H](CC(=O)NCc1ccc(OC)c(OC)c1)C2,n,n,x,x,x
CC(O)(c1ccc(F)c(F)c1)c1nc(-c2cccc(C#N)c2)cs1 (configuration not stated),n,n,x,x,x
CCn1c(CCNC(=O)c2ccc(Cl)cc2)n[nH]c1=S,22.1,n,n,n,n
CCOC(=O)c1sc(Nc2nc3c(OC)cccc3s2)cc1C,19.4,n,n,n,n
CC1=NN(Cc2ccccc2)C(=O)C1C(c1ccncc1)C(C#N)C#N (configuration not stated),n,n,n,n,x
Cc1sc(N/N=C/c2cccnc2)nc1-c1ccccc1,17,n,n,n,n
NC(=O)c1nsc(C(=O)N(c2cccc(F)c2)C(C(=O)NC2CCCC2)c2ccco2)c1N (configuration not stated),n,n,n,x,x
CCc1nc(C)cn1S(=O)(=O)c1cc(C)c(OC)c(C)c1C,37,n,n,n,n
CN(CCCOC(=O)c1cc2ccccc2o1)C1CN(Cc2cn(Cc3ccccc3Cl)nn2)S(=O)(=O)C1 (configuration not stated),n,n,x,x,x
CC(=O)c1cccc(NC(=O)CSc2ccc(-c3ccco3)nn2)c1,n,n,n,x,x
O=C(Nc1ccc(-c2csc(Nc3ccccc3)n2)cc1)c1cc([N+](=O)[O-])cc(C(F)(F)F)c1,40,n,n,x,20
CC1(c2ccccc2)NC(=O)N(CC(=O)Nc2ccc(N3CCOCC3)cc2N2CCOCC2)C1=O (configuration not stated),n,n,n,x,x
Cc1ccc2nc(SCC(=O)N/N=C/c3ccco3)cc(C)c2c1,n,n,n,n,x
CC1CN(S(=O)(=O)c2cccc(C(=O)N(Cc3nnc(-c4ccccc4Cl)o3)C3CC3)c2)CC(C)O1 (configuration not stated),17.4,n,n,x,n
CC(=O)Nc1ccc2[nH]c3ccccc3c2c1,n,n,n,n,x
Oc1ccccc1N=Nc1nc(-c2ccccc2)c(-c2ccccc2)[nH]1,17,n,n,n,n
Cc1ccccc1Cn1c2ccccc2c2cnn(CC(=O)NCc3ccccn3)c(=O)c21,20,n,n,x,n

# Screening data from PubChem.
